Data from ChEMBL document CHEMBL1800025 (J Med Chem, 2011).
The source made the active and inactive calls. The rule behind the calls is not given here.

Experiments:
[1] = molecular target: Dual specificity protein kinase CLK3 (Mus musculus, UniProt O35492); experiment: Inhibition of mouse recombinant GST-tagged CLK3 using GRSRSRSRSRSR as substrate
In short: (§1)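 Mouse GST-fusion CLK1 or CLK3 expressed in E. coli. Assay buffer A (Tris-HCl pH 7.5, MgCl2, EGTA, DTT, heparin) plus 0.15 mg/mL BSA. RS peptide 1 μg/assay, 15 μM ATP final, 30 C. Blank subtracted; activity expressed as percent of activity without inhibitor. DMSO controls. Concentration range up to 10 μM.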

[2] = molecular target: Cyclin-dependent kinase 5/CDK5 activator 1 (Homo sapiens) (UniProt Q00535+Q15078); experiment: Inhibition of human recombinant CDK5/p25 at 10 uM; type: protein-complex assay
In short: (§2)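 Kinase assayed in buffer C (25 mM Mops pH 7.2, 60 mM beta-glycerophosphate, 30 mM p-nitrophenylphosphate, 15 mM MgCl2, 5 mM EGTA, 1 mM DTT, 0.1 mM vanadate) with 1 mg/mL histone H1. 15 μM ATP final, 30 C. Activity is percent of activity without inhibitor, after blank subtraction. DMSO controls.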

[3] = molecular target: Dual specificity tyrosine-phosphorylation-regulated kinase 1A (Rattus norvegicus, UniProt Q63470); experiment: Inhibition of rat recombinant GST-tagged DYRK1A using KKISGRLSPIMTEQ as substrate and [gamma32]-ATP after 30 mins by scintillation counting
In short: (§3)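 GST fusion kinases expressed in E. coli and purified on glutathione-agarose; DYRK1A is rat, DYRK2 is human. Assay buffer A (25 mM Tris-HCl pH 7.5, 10 mM MgCl2, 1 mM EGTA, 1 mM DTT, 50 μg/mL heparin) plus 0.15 mg/mL BSA. Product captured on P81 paper, washed in 1% phosphoric acid, scintillation counted. Activity expressed as percent of uninhibited control.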

Sus scrofa = organism: Sus scrofa; experiment: Inhibition of pig brain CK1 delta/epsilon using RRKHAAIGpSAYSITA as substrate at 10 uM
In short: (§4)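 Native CK1δ/ε from porcine brain, assayed in 3-fold diluted buffer C with 25 μM CKS peptide substrate. 15 μM ATP final, 30 C. Activity is percent of uninhibited control after blank subtraction, with DMSO controls. Inhibitor tested over a range of concentrations up to 10 μM.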

[4] = molecular target: T1, Serine/threonine-protein kinase pim-1 (Homo sapiens, UniProt P11309); experiment: Inhibition of human recombinant Pim1
In short: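 Kinase assayed in buffer C (25 mM Mops pH 7.2, 60 mM beta-glycerophosphate, 30 mM p-nitrophenylphosphate, 15 mM MgCl2, 5 mM EGTA, 1 mM DTT, 0.1 mM vanadate) with 1 mg/mL histone H1. DMSO controls.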
Target sequence in this assay (P11309 whole entry): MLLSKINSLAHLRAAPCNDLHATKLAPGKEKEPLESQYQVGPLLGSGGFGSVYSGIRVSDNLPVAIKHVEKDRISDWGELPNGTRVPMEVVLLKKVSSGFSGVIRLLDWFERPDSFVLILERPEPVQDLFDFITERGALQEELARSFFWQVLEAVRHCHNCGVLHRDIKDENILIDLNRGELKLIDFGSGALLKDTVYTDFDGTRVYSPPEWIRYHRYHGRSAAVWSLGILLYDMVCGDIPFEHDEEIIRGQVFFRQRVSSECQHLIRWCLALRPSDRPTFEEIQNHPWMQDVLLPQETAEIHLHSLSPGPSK

[5] = molecular target: Dual specificity protein kinase CLK1 (Mus musculus, UniProt P22518); experiment: Inhibition of mouse recombinant GST-tagged CLK1 using GRSRSRSRSRSR as substrate; in short: as §1
[6] = molecular target: T2, Dual specificity tyrosine-phosphorylation-regulated kinase 2 (Homo sapiens, UniProt Q92630); experiment: Inhibition of human recombinant GST-tagged DYRK2 using KKISGRLSPIMTEQ as substrate and [gamma32]-ATP after 30 mins by scintillation counting; in short: as §3
T2 sequence (Q92630 whole entry): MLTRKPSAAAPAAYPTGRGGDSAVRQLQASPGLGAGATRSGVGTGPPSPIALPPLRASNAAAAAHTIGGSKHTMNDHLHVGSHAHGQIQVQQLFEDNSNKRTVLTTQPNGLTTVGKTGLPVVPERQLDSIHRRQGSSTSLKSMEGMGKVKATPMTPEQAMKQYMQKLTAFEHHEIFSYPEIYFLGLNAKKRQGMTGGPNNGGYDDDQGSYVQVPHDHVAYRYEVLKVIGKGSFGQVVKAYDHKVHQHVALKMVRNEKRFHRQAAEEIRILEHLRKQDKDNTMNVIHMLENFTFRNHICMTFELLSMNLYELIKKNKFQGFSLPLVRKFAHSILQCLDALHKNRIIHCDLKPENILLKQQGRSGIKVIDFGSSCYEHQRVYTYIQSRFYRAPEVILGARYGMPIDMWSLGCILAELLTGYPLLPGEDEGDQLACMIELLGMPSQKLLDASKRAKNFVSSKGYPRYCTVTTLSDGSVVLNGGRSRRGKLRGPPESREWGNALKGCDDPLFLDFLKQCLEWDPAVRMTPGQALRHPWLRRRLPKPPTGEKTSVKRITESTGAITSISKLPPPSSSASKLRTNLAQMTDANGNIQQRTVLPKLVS

[7] = system: Cyclin-dependent kinase 5/p25 (Homo sapiens); experiment: Inhibition of human recombinant CDK5/p25 at 10 uM
[8] = Inhibition of pig brain CK1 delta/epsilon using RRKHAAIGpSAYSITA as substrate; design: species or system Sus scrofa; in short: as §4
[9] = molecular target: Dual specificity protein kinase CLK1 (Homo sapiens) (UniProt P49759); experiment: Inhibition of CLK1 transfected in human HeLa cells assessed as increase in exon inclusion ratio after 24 hrs by RT-PCR analysis; type: cell-based
In short: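 HeLa cells were transfected with […], with kinase-dead CLK1/K190R as comparator. Inhibitors at varying doses were added 3 h post-transfection, with 0.5% DMSO final in all cultures. Cells were harvested 24 h post-transfection, total RNA was extracted, and E1A splicing products were analysed by RT-PCR. Isoform molar ratios were measured by Bioanalyzer to give the exon inclusion ratio. Three independent samples were used.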

[10] = molecular target: Glycogen synthase kinase-3 (Sus scrofa, UniProt B2LUN4+I6LNT8); experiment: Inhibition of pig brain GSK-3alpha/beta using YRRAAVPPSPSLSRHSSPHQSpEDEEE as substrate
In short: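 Compounds were tested at various concentrations, the highest being 10 μM, with DMSO dilution controls. Blanks were subtracted and activity was expressed as percent of the uninhibited maximum.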

[11] = molecular target: Dual specificity protein kinase CLK1 (Mus musculus) (UniProt P22518); experiment: Inhibition of mouse recombinant GST-tagged CLK1 using GRSRSRSRSRSR as substrate at 10 uM; in short: as §1
[12] = molecular target: T3, Dual specificity tyrosine-phosphorylation-regulated kinase 2 (Homo sapiens) (UniProt Q92630); experiment: Inhibition of human recombinant GST-tagged DYRK2 using […] as substrate and [gamma32]-ATP at 10 uM after 30 mins by scintillation counting
T3 sequence (whole entry): T2 sequence (Q92630 whole entry)
In short: as §3, with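 “BSA. Woodtide 1.5 μg/assay with 15 μM [γ-33P]ATP, 30 min at 30 C.” for “BSA.”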

[13] = molecular target: Dual specificity protein kinase CLK3 (Mus musculus) (UniProt O35492); experiment: Inhibition of mouse recombinant GST-tagged CLK3 using GRSRSRSRSRSR as substrate at 10 uM; in short: as §1
[14] = molecular target: Dual specificity tyrosine-phosphorylation-regulated kinase 1A (Rattus norvegicus) (UniProt Q63470); experiment: Inhibition of rat recombinant GST-tagged DYRK1A using KKISGRLSPIMTEQ as substrate and [gamma32]-ATP at 10 uM after 30 mins by scintillation counting
In short: as §3, with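 “BSA. Woodtide 1.5 μg/assay with 15 μM [γ-33P]ATP, 30 min at 30 C.” for “BSA.”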

[15] = molecular target: T1, Serine/threonine-protein kinase pim-1; experiment: Inhibition of human recombinant Pim1 at 10 uM; in short: as §2
Target sequence in this assay (P11309 whole entry, looked up): as the sequence (P11309 whole entry) above

[16] = molecular target: Glycogen synthase kinase-3 alpha/beta (Sus scrofa); experiment: Inhibition of pig brain GSK-3alpha/beta

Dual specificity protein kinase CLK1 (Mus musculus), sequence (P22518 whole entry, looked up): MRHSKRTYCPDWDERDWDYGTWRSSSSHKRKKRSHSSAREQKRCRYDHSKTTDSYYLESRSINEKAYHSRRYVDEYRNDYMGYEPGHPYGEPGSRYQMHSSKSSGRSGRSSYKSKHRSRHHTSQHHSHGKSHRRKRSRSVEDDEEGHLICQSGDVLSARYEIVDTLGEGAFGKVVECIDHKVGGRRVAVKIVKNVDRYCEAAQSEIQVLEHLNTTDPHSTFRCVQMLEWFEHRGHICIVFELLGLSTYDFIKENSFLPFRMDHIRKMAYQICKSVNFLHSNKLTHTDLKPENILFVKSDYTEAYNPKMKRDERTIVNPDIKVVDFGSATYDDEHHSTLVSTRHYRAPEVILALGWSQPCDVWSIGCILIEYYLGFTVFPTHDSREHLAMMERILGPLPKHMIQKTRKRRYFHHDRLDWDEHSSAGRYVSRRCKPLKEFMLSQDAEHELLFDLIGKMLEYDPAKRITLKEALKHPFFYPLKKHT
Dual specificity protein kinase CLK1, sequence (P22518 whole entry): as the sequence (P22518 whole entry, looked up) above
Dual specificity protein kinase CLK1 (Homo sapiens), sequence (P49759 whole entry, looked up, canonical isoform): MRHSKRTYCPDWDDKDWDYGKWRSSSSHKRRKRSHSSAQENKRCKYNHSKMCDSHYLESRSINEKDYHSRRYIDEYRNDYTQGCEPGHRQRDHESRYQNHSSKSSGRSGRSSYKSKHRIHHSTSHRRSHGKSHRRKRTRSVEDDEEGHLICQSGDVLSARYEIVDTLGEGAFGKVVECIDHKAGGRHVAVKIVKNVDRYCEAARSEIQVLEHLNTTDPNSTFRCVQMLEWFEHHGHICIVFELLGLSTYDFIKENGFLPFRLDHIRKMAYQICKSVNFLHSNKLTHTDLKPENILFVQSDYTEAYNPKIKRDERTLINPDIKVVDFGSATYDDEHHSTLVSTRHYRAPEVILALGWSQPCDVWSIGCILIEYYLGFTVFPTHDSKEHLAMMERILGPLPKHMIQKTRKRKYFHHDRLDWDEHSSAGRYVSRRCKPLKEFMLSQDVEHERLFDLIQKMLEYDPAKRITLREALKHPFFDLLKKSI
Cyclin-dependent kinase 5/CDK5 activator 1 (Homo sapiens), sequence (Q00535 whole entry): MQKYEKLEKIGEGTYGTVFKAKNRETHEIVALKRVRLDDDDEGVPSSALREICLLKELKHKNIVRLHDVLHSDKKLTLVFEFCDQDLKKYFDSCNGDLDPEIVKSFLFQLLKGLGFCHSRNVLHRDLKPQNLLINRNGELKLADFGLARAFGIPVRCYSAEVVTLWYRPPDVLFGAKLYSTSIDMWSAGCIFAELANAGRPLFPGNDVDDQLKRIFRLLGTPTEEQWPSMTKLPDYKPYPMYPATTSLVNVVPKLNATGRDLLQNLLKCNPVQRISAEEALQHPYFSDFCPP
Cyclin-dependent kinase 5/CDK5 activator 1 (Homo sapiens), sequence (Q15078 99-307 partner limits assumed): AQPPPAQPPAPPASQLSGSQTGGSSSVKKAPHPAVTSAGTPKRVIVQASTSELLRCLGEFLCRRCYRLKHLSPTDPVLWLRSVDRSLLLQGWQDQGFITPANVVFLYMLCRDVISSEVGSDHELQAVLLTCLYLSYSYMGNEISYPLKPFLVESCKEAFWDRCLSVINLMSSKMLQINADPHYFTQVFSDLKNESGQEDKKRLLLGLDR
Dual specificity protein kinase CLK3, sequence (O35492 whole entry, the tested form may be a part): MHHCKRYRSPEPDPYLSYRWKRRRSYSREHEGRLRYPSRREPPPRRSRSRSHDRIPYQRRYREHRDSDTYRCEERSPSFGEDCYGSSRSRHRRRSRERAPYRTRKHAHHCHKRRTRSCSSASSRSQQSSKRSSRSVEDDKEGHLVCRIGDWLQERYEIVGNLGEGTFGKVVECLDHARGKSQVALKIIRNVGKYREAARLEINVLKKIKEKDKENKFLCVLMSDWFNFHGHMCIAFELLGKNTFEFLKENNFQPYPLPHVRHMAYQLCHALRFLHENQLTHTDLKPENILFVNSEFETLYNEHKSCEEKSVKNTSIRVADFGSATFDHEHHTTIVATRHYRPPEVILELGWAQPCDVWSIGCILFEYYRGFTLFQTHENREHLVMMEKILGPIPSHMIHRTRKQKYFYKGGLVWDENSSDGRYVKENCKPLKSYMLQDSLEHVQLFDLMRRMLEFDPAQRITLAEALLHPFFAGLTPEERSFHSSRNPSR
Dual specificity protein kinase CLK3 (Mus musculus), sequence (O35492 whole entry): as the sequence (O35492 whole entry, the tested form may be a part) above

SMILES | IC50 [1] | inhibition [2] | IC50 [3] | inhibition (Sus scrofa) | IC50 [4] | IC50 [5] | IC50 [6] | inhibition [7] | also measured
CCCNC1=N/C(=C\c2ccc3c(c2)OCO3)C(=O)N1c1ccccc1 | > 10 µM | inactive | > 10 µM | inactive | > 10 µM | > 10 µM | > 10 µM |  | 
CCCNC1=N/C(=C\c2ccccc2O)C(=O)N1C | > 10 µM | inactive |  | inactive | > 10 µM | > 10 µM | > 10 µM | inactive | 
CN1C(=O)/C(=C/c2ccc3c(c2)OCO3)N=C1NCC1CC1 | 0.51 µM |  | 0.2 µM |  | 2.1 µM | 0.13 µM | 0.34 µM |  | IC50 [8]: > 10 µM
CCN1/C(=C/C(C)=O)Sc2ccc(OC)cc21 |  |  |  |  |  |  |  |  | increase in exon inclusion ratio [9]: Dose-dependent effect
CN1C(=O)/C(=C/c2ccc3c(c2)OCO3)N=C1N [LEUCETTAMINE B] | 6.4 µM |  | 2.8 µM |  | > 10 µM | 0.4 µM | 1.5 µM |  | IC50 [8]: > 10 µM; IC50 [10]: > 10 µM
COc1ccc2c(c1)[nH]c1c(C)nccc12 |  |  |  |  |  |  |  |  | increase in exon inclusion ratio [9]: Dose-dependent effect
CN1C(=O)/C(=C/c2ccc3c(c2)OCO3)N=C1Nc1ccc2c(c1)OCCO2 | 3.6 µM |  | 0.22 µM |  | 2.2 µM | 0.22 µM |  |  | IC50 [8]: > 10 µM
CCCNC1=N/C(=C\c2ccc3c(c2)OC(F)(F)O3)C(=O)N1C |  | inactive |  | inactive | > 10 µM |  |  | inactive | inhibition [11]: inactive; inhibition [12]: inactive; inhibition [13]: inactive; inhibition [14]: inactive
CCCNC1=N/C(=C\c2ccccc2)C(=O)N1C |  | inactive |  | inactive | > 10 µM |  |  | inactive | inhibition [11]: inactive; inhibition [12]: inactive; inhibition [13]: inactive; inhibition [14]: inactive
CCCNC1=N/C(=C\c2ccc3c(c2)OCO3)C(=O)N1CCC |  | inactive | > 10 µM | inactive | > 10 µM |  | 2.1 µM |  | inhibition [11]: inactive; inhibition [13]: inactive
CC[C@H](CO)Nc1nc(NCc2ccccc2)c2ncn(C(C)C)c2n1 |  |  |  |  |  |  |  |  | increase in exon inclusion ratio [9]: inactive
CCCNC1=N/C(=C\c2cc(OC)c(OC)c(OC)c2)C(=O)N1C |  | inactive |  | inactive | > 10 µM | > 10 µM | > 10 µM | inactive | inhibition [13]: inactive; inhibition [14]: inactive
CCCNC1=N/C(=C\c2ccc(Br)cc2)C(=O)N1C | 8.8 µM | inactive |  | inactive |  |  |  |  | inhibition [11]: inactive; inhibition [12]: inactive; inhibition [15]: inactive
O=C1NC(Nc2ccc3c(c2)OCCO3)=N/C1=C\c1ccc2c(c1)OCO2 | > 10 µM |  | 0.17 µM | inactive | > 10 µM | 0.32 µM | 0.11 µM | inactive | IC50 [16]: > 10 µM
